HTRA1 inhibitor = blocks human HTRA1 serine peptidase | Q92743 | recombinant HTRA1, FP-rhodamine activity-based probe, fluorescence polarization | inhibition, % at 5.96 µM | actives 0.5% (n = 340,000) | AID 504803; in the data active = inhibition above about 36%;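 also: 0% = enzyme with DMSO and 100% = wells lacking enzyme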
TCR-CD3 inh = blocks the human TCR-CD3 interaction | TAMRA-labeled TCR probe fluorescence, biochemical | inhibition, % at 9.4 µM | actives 0.37% (n = 360,000) | AID 651800; in the data active = inhibition above about 19%;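 also: recombinant mutant TCR 2C K166C tagged with TAMRA read by polarization; 0% = receptor in buffer alone and 100% = receptor with positive control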
SIAE inh = inhibitors of human sialic acid acetylesterase SIAE | Q9HAT2 | actives 0.69% (n = 370,000) | AID 1053197 | SIAE FP-Rh probe binding, fluorescence polarization | inhibition, % at 9.66 µM;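 active = inhibition above a cutoff: mean of compounds within the control limits plus 3 SD of those, cut at about 17% in these data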;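 also: 0% = plate median of compound wells and 100% = probe without SIAE protein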
DDE Tn6 FP inh = disrupts Tn6 cyclic peptide binding to fibrin D-Dimer-E complex; P02675; Fibrin DD(E) TRITC-Tn6 fluorescence polarization displacement; inhibition, % at 8.3 µM; actives 0.21% (n = 370,000); AID 720509;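 active = inhibition above a per-campaign cutoff: mean of compounds within control limits plus 3 SD, cut at about 15% in these data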;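 also: 0% = median of all compound wells on the plate and 100% = blocking peptide control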
mABHD4 FP = inhibitors of mouse ABHD4 | Q8VD66 | inhibition, % at 8.92 µM | purified mABHD4, FP-Rh probe fluorescence polarization | actives 0.54% (n = 370,000) | AID 720543;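 active = inhibition exceeding the mean over every tested compound plus 3 SD, cut at about 30% in these data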;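 also: 0% = plate median of compound wells and 100% = S159A mutant with DMSO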
Target sequence (Q8VD66 whole entry, looked up): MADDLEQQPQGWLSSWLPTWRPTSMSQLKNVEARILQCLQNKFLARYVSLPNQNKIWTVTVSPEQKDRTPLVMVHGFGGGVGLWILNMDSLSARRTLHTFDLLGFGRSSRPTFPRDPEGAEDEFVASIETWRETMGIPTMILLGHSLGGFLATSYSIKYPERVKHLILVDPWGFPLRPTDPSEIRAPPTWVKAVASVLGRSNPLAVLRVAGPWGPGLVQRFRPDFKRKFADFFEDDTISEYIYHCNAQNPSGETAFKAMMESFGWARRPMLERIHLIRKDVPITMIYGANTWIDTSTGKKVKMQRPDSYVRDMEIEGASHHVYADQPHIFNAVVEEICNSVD
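assay system = mABHD4 protein | compound dosing = single nominal dose of 8.92 µM, 0.89% DMSO final | read-out basis = percent inhibition of probe binding, normalized to plate controls | schedule = Enzyme–compound pre-incubation 45 min, then probe 60 min, both 25 °C | detection = fluorescence polarization, excitation 525 nm, emission 598 nm, BODIPY TMR filters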
Tn7 DDE FP = disrupts Tn7 cyclic peptide binding to fibrin D-Dimer-E complex. FP displacement of FITC-Tn7 peptide from fibrin DD(E); 0% = median of compound wells per plate. actives 0.13% (n = 370,000). AID 720508. inhibition, % at 8.3 µM. P02675;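 active = inhibition above the mean of compounds falling within the control limits plus 3 SD of them, cut at about 14% in these data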;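 also: 0% = plate median of compound wells and 100% = 10 µM Aha-Tn7 peptide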
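assay system = human clot-derived fibrin DD(E) complex | quantity = Fibrin-DD(E) at 2 µM final | timing = 10 min preincubation, 3 h with tracer, room temperature | signal = fluorescence polarization | measure = percent inhibition | benchmarks = high control wells with 10 µM unlabelled Aha-Tn7 peptide (full inhibition) | replicates = singlicate testing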
An asterisk follows results filed as active; . = not tested or not shown; + = active, no number. An excerpt weighted towards active compounds, which were near 1.8% of everything screened.

SMILES | HTRA1 inhibitor | TCR-CD3 inh | SIAE inh | DDE Tn6 FP inh | mABHD4 FP | Tn7 DDE FP
O=C(Cn1nc2ccccc2n1)N/N=C/c1cc(Cl)cc([N+](=O)[O-])c1O | 15 | 56* | 3 | 0 | 9 | 6
COc1cc(C2Nc3cccc4cccc(c34)N2)ccc1O | 21 | -10 | 54* | -49 | 0 | 0
Oc1ccc(/C=N/NC(=S)Nc2cccnc2)cc1O | 15 | 24* | 7 | 0 | 26 | 3
F[B-](F)(F)c1cncnc1 | . | 8 | -2 | 1 | 4 | -1
CN1CCc2cc3c(c4c2[C@H]1[C@H](O)c1ccccc1-4)OCO3 | 17 | 15 | 12 | 7 | 46* | -2
c1ccc(-c2nc3c(ccc4ccccc43)[nH]2)nc1 | 36 | -3 | 29* | -18 | 7 | -2
COc1ccc(N2CCN(CCCNC(=O)Cn3c(=O)c4cccn4c4cccnc43)CC2)c(OC)c1 | . | . | 2 | -5 | -9 | 2
CCCCNC(=O)C[C@H]1C[C@@]2(C(=O)OC)C(=C[C@H](COCc3ccccc3)O[C@@H]2C)N(Cc2ccco2)C1=O | . | . | 6 | 11 | 4 | 1
O=Cc1ccc(-c2cccs2)s1 | 1 | 2 | -5 | -2 | -8 | -6
CCCCNC(=O)C[C@H]1C[C@@]2(C(=O)OC)C(=C[C@H](C3CCCC3)O[C@@H]2C)N(Cc2cccc3ccccc23)C1=O | . | . | 4 | 0 | -7 | -6
O=C(CSc1cn(CCNC(=O)c2ccccc2)c2ccccc12)NCc1ccco1 | -11 | 1 | 18* | -4 | -1 | 8
COC(=O)C1=C(N)Oc2cc(C)n(CC3CCCO3)c(=O)c2C1c1ccccc1OC (stereo not drawn) | 5 | 3 | 6 | -7 | 0 | 1
O=S(=O)(CC1NCc2cc(F)ccc21)NCc1ccccc1 (stereo not drawn) | . | . | -2 | 6 | -7 | 2
C[C@H](CO)N1C[C@H](C)[C@@H](CN(C)C(=O)NC2CCCCC2)Oc2c(NC(=O)C3CCCCC3)cccc2C1=O | -1 | 1 | 5 | 6 | 6 | 1
O=C(NCCN1CCc2ccccc2C1)Nc1ccc([N+](=O)[O-])cc1 | -11 | -4 | -5 | -3 | -6 | 15*
O=C(O)c1ccc2c(c1)C1C=CCC1C(c1cc3c(cc1Br)OCO3)N2 (stereo not drawn) | 7 | 5 | 5 | 7 | -7 | 9
COc1ccc(C2NC(=S)N(Cc3ccc(Cl)cc3)C(C)=C2C(C)=O)cc1 (stereo not drawn) | . | 4 | -1 | -5 | -7 | 4
COc1cc(C2Nc3cccc4cccc(c34)N2)cc(OC)c1OC(C)=O | 14 | 8 | 5 | 5 | 20 | 1
COc1cccc2c1C(=O)c1c(O)c3c(c(O)c1C2=O)C[C@@](O)(C(=O)CO)C[C@@H]3O[C@H]1C[C@H](N)[C@@H](O)[C@H](C)O1 | 69* | . | . | . | . | .
Nc1sc2c(c1C(=O)NC1CCS(=O)(=O)C1)CCCC2 (stereo not drawn) | 5 | -5 | 22* | 2 | 21 | 0
COc1ccc(OCC(=O)Nc2cc(S(=O)(=O)N3CCCCC3)ccc2OC)cc1 | 3 | -6 | -3 | 4 | 0 | 0
Nc1ncnc(N)c1NC(=O)c1ccccc1 | . | -4 | 0 | 7 | -5 | 3
Cc1cc(O)c2c(c1O)C(=O)[C@]13C(=C2O)C(=O)[C@@H]2[C@@H](O)[C@H]1[C@@H]1[C@H](O)[C@H]3C(=O)C3=C(O)c4c(O)cc(C)c(O)c4C(=O)[C@]312 | 41* | . | . | . | . | .
Cc1c(NC(=O)C2CCCN(S(=O)(=O)c3cccc4ccccc34)C2)c(=O)n(-c2ccccc2)n1C (stereo not drawn) | . | . | 4 | -6 | 5 | -6
CCOc1ccc(NC(=O)[C@@H](NC(=O)c2ccccc2Br)C(C)C)cc1 | 0 | -6 | 3 | -2 | -1 | 5
SMILES | HTRA1 inhibitor | TCR-CD3 inh | SIAE inh | DDE Tn6 FP inh | mABHD4 FP | Tn7 DDE FP
O=C(O)c1ccc(N=N/C(=N\Nc2ccc(C(=O)O)cc2)c2ccccc2)cc1 | 10 | 10 | -10 | 9 | 25 | 0
O=C(Cn1ncc2c1-c1ccccc1OC2)Nc1nc2ccccc2s1 | -23 | 19* | -8 | -4 | -12 | 3
COC1=CC(=O)C(C2CC(=O)c3c(O)cc(O)cc3O2)=CC1=O (stereo not drawn) | 18 | 3 | 11 | -11 | 49* | -9
Cc1cc(Nc2cccc(Cl)c2)nc(NCc2ccccc2)n1 | -29 | 0 | 24* | -8 | 19 | -6
CC(=O)Nc1ccc(NC2=C/C(=N/S(=O)(=O)c3cccs3)c3ccccc3C2=O)cc1 | . | 2 | 13 | 1 | 34* | 2
CC(C)C[C@H](NS(=O)(=O)c1ccc(F)cc1F)C(=O)N1CCC[C@H]1C(=O)NCc1ccccc1 | . | -3 | -6 | 6 | -3 | 4
Cc1cc(O)ccc1Nc1nc2ccccc2nc1Nc1ccc(O)cc1C | 34 | 14 | 20* | 6 | 23 | 0
COc1ccc(C(=O)N/N=C/c2cc3ccccc3[nH]c2=S)cc1 | 33 | 30* | -8 | -2 | 6 | -4
COCCNC(=O)c1onc(CSc2ccccc2F)c1C(=O)O | 5 | -2 | 3 | -1 | 3 | -7
On1onc2c3cc(-c4ccccc4)nc3ccc21 | 2 | 0 | 18* | -6 | -18 | 2
O=C(Nc1cccc(Cl)c1)Nc1cc(S(=O)(=O)N2CCCCC2)ccc1Cl | -142 | 85* | -230 | 55* | -170 | 5
O=c1[nH][nH]c2c(N=Cc3ccccc3O)ccc(F)c12 | 47* | . | . | . | . | .
CCn1c(Cc2cccs2)nnc1SCC(=O)Nc1ccc2c(c1)OCCO2 | . | . | 3 | -6 | 3 | 11
Oc1ccccc1-c1nnc(COc2ccccc2)o1 | 11 | 34* | 9 | -2 | 2 | 4
Cc1ccc(C)c(N2C(=N)S/C(=C\c3ccc(-c4ccccc4C(=O)O)o3)C2=O)c1 | -13 | -3 | 2 | -8 | 34* | 4
COc1ccc(-c2cc(-c3nc4ccccn4c3NCc3ccccc3)ccc2OC)cc1 | -2 | 5 | 21* | -7 | 17 | -7
COc1ccccc1-c1sc2ccccc2c1-c1ccc(O)cc1 | 0 | -1 | -1 | -6 | -17 | -8
c1ccc(Nc2nc(NCc3ccco3)c3ccccc3n2)cc1 | -28 | -10 | 8 | 2 | 21 | 0
COc1cccc(CN(C(=O)Cc2c[nH]c3ccccc23)C(C(=O)NC2CCCCC2)c2ccc(C)o2)c1 (stereo not drawn) | -33 | -1 | 18* | 3 | -6 | -1
